Source: ChEMBL document CHEMBL1131203, “Second generation "peptoid" CCK-B receptor antagonists: identification and development of N-(adamantyloxycarbonyl)-alpha-methyl-(R)-tryptophan derivative (CI-1015) with an improved pharmacokinetic profile” (J Med Chem, 1998)

What was measured:
[1] = biological target: T1, Cholecystokinin receptor type A (Rattus norvegicus, UniProt P30551); test: Inhibitory concentration against radioligand [125I]Bolton-Hunter labeled CCK-8 to cholecystokinin type A receptor in the rat pancreas
T1 sequence (P30551 whole entry): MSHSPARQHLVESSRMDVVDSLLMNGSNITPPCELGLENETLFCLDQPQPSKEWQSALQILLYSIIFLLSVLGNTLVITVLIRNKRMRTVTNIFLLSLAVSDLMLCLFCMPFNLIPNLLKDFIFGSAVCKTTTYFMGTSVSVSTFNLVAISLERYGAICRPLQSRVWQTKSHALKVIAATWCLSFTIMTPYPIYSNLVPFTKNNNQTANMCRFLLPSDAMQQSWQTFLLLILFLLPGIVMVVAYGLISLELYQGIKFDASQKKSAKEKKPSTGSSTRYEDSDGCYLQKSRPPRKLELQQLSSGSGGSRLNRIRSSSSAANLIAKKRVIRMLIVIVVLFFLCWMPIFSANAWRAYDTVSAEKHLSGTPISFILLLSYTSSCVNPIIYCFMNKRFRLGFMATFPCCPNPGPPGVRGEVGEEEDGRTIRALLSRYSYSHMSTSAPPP

[2] = Ratio of IC50 towards CCK-A receptor and CCK-B receptor
[3] = biological target: T2, Gastrin/cholecystokinin type B receptor (Mus musculus, UniProt P56481); test: Inhibitory concentration against radioligand [125I]Bolton-Hunter labeled CCK-8 to cholecystokinin type B receptor in the mouse cerebral cortex; format: tissue-based
T2 sequence (P56481 whole entry): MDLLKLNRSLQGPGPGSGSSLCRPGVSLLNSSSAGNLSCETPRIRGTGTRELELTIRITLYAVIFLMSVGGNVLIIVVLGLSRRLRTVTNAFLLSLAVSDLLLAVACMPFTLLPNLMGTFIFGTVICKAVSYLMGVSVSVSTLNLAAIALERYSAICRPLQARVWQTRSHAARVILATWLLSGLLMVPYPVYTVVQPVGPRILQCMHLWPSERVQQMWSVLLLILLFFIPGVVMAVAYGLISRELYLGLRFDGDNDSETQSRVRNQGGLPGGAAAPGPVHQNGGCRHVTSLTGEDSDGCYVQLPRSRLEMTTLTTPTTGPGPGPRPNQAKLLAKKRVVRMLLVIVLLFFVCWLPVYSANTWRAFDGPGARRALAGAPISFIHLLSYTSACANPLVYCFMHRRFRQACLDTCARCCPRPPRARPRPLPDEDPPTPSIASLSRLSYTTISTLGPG

[4] = Maximum plasma concentration was evaluated in 10% of PEG suspension at a dose of 20 mg/kg orally; format: ADME, organism-based; set-up: dose 20 mg/kg, route oral; conditions: po
Outline: (§1)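 Fasted male Wistar rats, groups of 3–4, given a single oral 20 mg/kg dose in the stated vehicle. Heparinized plasma was collected from an implanted jugular-vein cannula at serial times out to 24 h, kept frozen, and assayed by validated HPLC-fluorescence. Cmax, tmax, AUC(0–∞) and terminal t1/2 were obtained by noncompartmental analysis. Values are means (%RSD).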

[5] = Maximum plasma concentration was evaluated in 0.5% methylcellulose suspension at a dose of 20 mg/kg orally; format: ADME, organism-based; set-up: dose 20 mg/kg, route oral; conditions: po; outline: as §1
[6] = Pharmacokinetic parameter half-life evaluated in HP-beta-CD solution at a dose of 20 mg/kg orally; format: ADME, organism-based; set-up: dose 20 mg/kg, route oral; conditions: in vivo, po; outline: as §1
Mus musculus [7] = test: Concentration in forebrain after 5 min of injection at a concentration of 1 mg/kg, iv in mice; format: functional
Outline: (§2)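 Ex vivo binding: mice were dosed iv with compound or vehicle, given either as saline or as 10% EtOH–60% propylene glycol–30% saline. Forebrains were taken at 5, 10 or 20 min, homogenized in HEPES buffer with bacitracin at pH 7.2, and incubated with 50 pM [125I]BH-CCK8s for 2 h at 22 °C. After filtration, bound radioligand was gamma-counted and read against calibration curves prepared in vehicle tissue. Detection limit was about 1 pmol/forebrain. n = 3–13.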

[8] = Oral bioavailability (dosed in HP-beta-CD solution) (dose 20 mg/kg p.o.); format: ADME, organism-based; conditions: eutheria, in vivo
Outline: (§3)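 Fasted male Wistar rats, groups of 3–4, given a single 20 mg/kg dose po or iv in the stated vehicle. Heparinized plasma was drawn from a jugular-vein cannula at serial times out to 24 h and assayed by validated HPLC-fluorescence. Absolute bioavailability is the dose-normalized ratio of AUC after po dosing to AUC after iv dosing.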

[9] = Pharmacokinetic parameter tmax was evaluated in 100% PEG solution at a dose of 20 mg/kg orally; format: ADME, organism-based; set-up: dose 20 mg/kg, route oral; conditions: in vivo, po; outline: as §1
[10] = Pharmacokinetic parameter AUC evaluated in 0.5% methylcellulose suspension at a dose of 20 mg/kg orally; format: ADME, organism-based; set-up: dose 20 mg/kg, route oral; conditions: in vivo, po; outline: as §1
[11] = Pharmacokinetic parameter AUC was evaluated in 10% PEG suspension at a dose of 20 mg/kg orally; format: ADME, organism-based; set-up: dose 20 mg/kg, route oral; conditions: in vivo, po; outline: as §1
[12] = Absolute oral bioavailability was evaluated in 0.5% methylcellulose suspentionat a dose of 20 mg/kg orally; format: ADME, organism-based; conditions: eutheria, in vivo; outline: as §3
[13] = Pharmacokinetic parameter AUC was evaluated in HP-beta-CD solution at a dose of 20 mg/kg orally; format: ADME, organism-based; set-up: dose 20 mg/kg, route oral; conditions: in vivo, po; outline: as §1
[14] = Maximum plasma concentration was evaluated in HP-beta-CD solution at a dose of 20 mg/kg orally; format: ADME, organism-based; set-up: dose 20 mg/kg, route oral; conditions: po; outline: as §1
[15] = Maximum plasma concentration was evaluated in 100% of PEG solution at a dose of 20 mg/kg orally; format: ADME, organism-based; set-up: dose 20 mg/kg, route oral; conditions: po; outline: as §1
[16] = Pharmacokinetic parameter tmax was evaluated in 10% PEG suspension at a dose of 20 mg/kg orally; format: ADME, organism-based; set-up: dose 20 mg/kg, route oral; conditions: in vivo, po; outline: as §1
[17] = Pharmacokinetic parameter half-life was evaluated in 0.5% methylcellulose suspension at a dose of 20 mg/kg orally; format: ADME, organism-based; set-up: dose 20 mg/kg, route oral; conditions: in vivo, po; outline: as §1
[18] = Pharmacokinetic parameter Tmax was evaluated in 0.5% methylcellulose suspension; conditions: in vivo
[19] = Pharmacokinetic parameter half-life was evaluated in 100% PEG solution at a dose of 20 mg/kg orally; format: ADME, organism-based; set-up: dose 20 mg/kg, route oral; conditions: in vivo, po; outline: as §1
[20] = Pharmacokinetic parameter tmax was evaluated in HP-beta-CD solution at a dose of 20 mg/kg orally; format: ADME, organism-based; set-up: dose 20 mg/kg, route oral; conditions: in vivo, po; outline: as §1
[21] = Absolute oral bioavailability was evaluated in 100% PEG solution; format: ADME, organism-based; conditions: eutheria, in vivo; outline: as §3
[22] = Pharmacokinetic parameter AUC was evaluated in 100% PEG solution at a dose of 20 mg/kg orally; format: ADME, organism-based; set-up: dose 20 mg/kg, route oral; conditions: in vivo, po; outline: as §1
[23] = Absolute oral bioavailability was evaluated in 10% PEG suspension at a dose of 20 mg/kg orally; format: ADME, organism-based; conditions: eutheria, in vivo; outline: as §3
Mus musculus [24] = test: Concentration in forebrain after 10 min of injection at a concentration of 1 mg/kg, iv in mice; format: functional; outline: as §2
[25] = Pharmacokinetic parameter half-life was evaluated in 10% PEG suspension at a dose of 20 mg/kg orally; format: ADME, organism-based; set-up: dose 20 mg/kg, route oral; conditions: in vivo, po; outline: as §1
Mus musculus [26] = test: Concentration in forebrain after 20 min of injection at a concentration of 1 mg/kg, iv in mice; format: functional; outline: as §2

`C[C@](Cc1c[nH]c2ccccc12)(NC(=O)OC1C2CC3CC(C2)CC1C3)C(=O)NN1CC2CCC(CC2)C1` (some centres undefined) showed an IC50 [1] of 1560 nM, a Ratio [2] of 238 and an IC50 [3] of 6.5 nM.

`C[C@](Cc1c[nH]c2ccccc12)(NC(=O)OC1C2CC3CC(C2)CC1C3)C(=O)N[C@H]1CCCCC[C@@H]1O` (some centres undefined) gave an IC50 [1] of 1660 nM, a Ratio [2] of 65 and an IC50 [3] of 25.5 nM.

In the case of `C[C@](Cc1c[nH]c2ccccc12)(NC(=O)OC1C2CC3CC(C2)CC1C3)C(=O)NN1CCCCC1` (some centres undefined), the IC50 [1] is reported as 3830 nM, the Ratio [2] is reported as 194 and the IC50 [3] is reported as 19.7 nM.

`C[C@](Cc1c[nH]c2ccccc12)(NC(=O)OC1C2CC3CC(C2)CC1C3)C(=O)NC(CC(=O)O)CC(=O)O` (some centres undefined) showed an IC50 [1] of 15700 nM, a Ratio [2] of 8.9 and an IC50 [3] of 1770 nM.

`COC(=O)CC(CC(=O)OC)NC(=O)[C@@](C)(Cc1c[nH]c2ccccc12)NC(=O)OC1C2CC3CC(C2)CC1C3` (some centres undefined) showed an IC50 [1] of 1170 nM, a Ratio [2] of 5.5 and an IC50 [3] of 214 nM.

`CC1CCCCC1NC(=O)[C@@](C)(Cc1c[nH]c2ccccc12)NC(=O)OC1C2CC3CC(C2)CC1C3` (some centres undefined) showed an IC50 [1] of 2780 nM, a Ratio [2] of 71.4 and an IC50 [3] of 39 nM.

In the case of `C[C@](Cc1c[nH]c2ccccc12)(NC(=O)OC1C2CC3CC(C2)CC1C3)C(=O)N[C@H]1CCCC[C@@H]1O` (some centres undefined), the IC50 [1] is reported as 1940 nM.

`C[C@](Cc1c[nH]c2ccccc12)(NC(=O)OC1C2CC3CC(C2)CC1C3)C(=O)NC(Cc1ccccc1)Cc1ccccc1` (some centres undefined) showed an IC50 [1] of 2240 nM, a Ratio [2] of 112 and an IC50 [3] of 19.9 nM.

Work on `C[C@](Cc1c[nH]c2ccccc12)(NC(=O)OC1C2CC3CC(C2)CC1C3)C(=O)N[C@@H]1CCCC[C@H]1O` (some centres undefined) yielded a Cmax [4] of 203 ng/mL, a Cmax [5] of 185 ng/mL and a half-life [6] of 0.9 h. It also gave a Brain level (Mus musculus [7]) of 177 pmol/forebrain, a bioavailability [8] of 28% and a Tmax [9] of 1 h. It also gave an AUC [10] of 673 ng·h/mL, an AUC [11] of 953 ng·h/mL and a bioavailability [12] of 8.9%. For the same compound, the AUC [13] was 2130 ng·h/mL, the Cmax [14] was 756 ng/mL and the Cmax [15] was 219 ng/mL. The Tmax [16] was 3.5 h, the half-life [17] was 1 h and the IC50 [1] was 2900 nM. For the same compound, the Tmax [18] was 3 h, the half-life [19] was 1.3 h and the Tmax [20] was 1.8 h. It also gave a bioavailability [21] of 9.6%, an AUC [22] of 724 ng·h/mL and a bioavailability [23] of 13%. For the same compound, the Brain level (Mus musculus [24]) was 154 pmol/forebrain, the half-life [25] was 1.1 h and the Brain level (Mus musculus [26]) was 166 pmol/forebrain.

Compound `C[C@](Cc1c[nH]c2ccccc12)(NC(=O)OC1C2CC3CC(C2)CC1C3)C(=O)NN1CCCC1` (some centres undefined) has an IC50 [1] of 10800 nM, a Ratio [2] of 82 and an IC50 [3] of 132 nM.

With `C[C@](Cc1c[nH]c2ccccc12)(NC(=O)OC1C2CC3CC(C2)CC1C3)C(=O)N[C@@H]1CCCCC[C@H]1O` (some centres undefined) the IC50 [1] was 1240 nM, the Ratio [2] was 267 and the IC50 [3] was 4.65 nM.

Work on `C[C@](Cc1c[nH]c2ccccc12)(NC(=O)OC1C2CC3CC(C2)CC1C3)C(=O)NC1CCCCC1O` (some centres undefined) yielded an IC50 [1] of 1380 nM.

With `C[C@](Cc1c[nH]c2ccccc12)(NC(=O)OC1C2CC3CC(C2)CC1C3)C(=O)NC1(C(=O)O)CCCCC1` (some centres undefined) the IC50 [1] was 1520 nM, the Ratio [2] was 18.4 and the IC50 [3] was 83 nM.

Work on `C[C@](Cc1c[nH]c2ccccc12)(NC(=O)OC1C2CC3CC(C2)CC1C3)C(=O)NC1(CO)CCCC1` (some centres undefined) yielded an IC50 [1] of 1420 nM, a Ratio [2] of 5.3 and an IC50 [3] of 268 nM.
